Activity calls are given as the source filed them. The calls are words filed in the database; no cut-off is given here.
Key:
Staphylococcus aureus [1] = assay: Antibacterial activity against Staphylococcus aureus ATCC 25923 at 100 ug/disk after 24 to 48 hrs by disc-diffusion method; type: functional; settings: read-out: IZ
Staphylococcus aureus [2] = assay: Antibacterial activity against Staphylococcus aureus NCTC 4163 at 100 ug/disk after 24 to 48 hrs by disc-diffusion method; type: functional; settings: read-out: IZ
Staphylococcus aureus [3] = assay: Antibacterial activity against Staphylococcus aureus ATCC 29213 at 100 ug/disk after 24 to 48 hrs by disc-diffusion method; type: functional; settings: read-out: IZ
Staphylococcus aureus [4] = assay: Antibacterial activity against Staphylococcus aureus ATCC 6538P at 100 ug/disk after 24 to 48 hrs by disc-diffusion method; type: functional; settings: read-out: IZ
Bacillus subtilis = assay: Antibacterial activity against Bacillus subtilis ATCC 6633 at 100 ug/disk […] by disc-diffusion method; type: functional; settings: read-out: IZ
Enterococcus hirae = assay: Antibacterial activity against Enterococcus hirae ATCC 10541 at 100 ug/disk […] by disc-diffusion method; type: functional; settings: read-out: IZ
Escherichia coli [5] = assay: Antibacterial activity against Escherichia coli ATCC 25922 at 100 ug/disk […] by disc-diffusion method; type: functional, organism-based
Escherichia coli [6] = assay: Antibacterial activity against Escherichia coli ATCC 10538 at 100 ug/disk […] by disc-diffusion method; type: functional, organism-based
Pseudomonas aeruginosa [7] = assay: Antibacterial activity against Pseudomonas aeruginosa NCTC 6749 at 100 ug/disk […] by disc-diffusion method; type: functional, organism-based
Pseudomonas aeruginosa [8] = assay: Antibacterial activity against Pseudomonas aeruginosa ATCC 15442 at 100 ug/disk […] by disc-diffusion method; type: functional, organism-based
[9] = test system: Bordetella bronchiseptica; assay: Antibacterial activity against Bordetella bronchiseptica ATCC 4617 at 100 ug/disk […] by disc-diffusion method; type: functional; settings: read-out: IZ
Candida albicans = assay: Antimicrobial activity against Candida albicans ATCC 10231 at 100 ug/disk after 24 to 48 hrs by disc-diffusion method; type: functional, organism-based
Procedure, shortened: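 Antifungal disc diffusion on YNB agar under CLSI guidelines. Sterile 10 mm filter-paper discs were loaded from aqueous solution with 100 or 400 µg of compound per disc. Plates were read after 24–48 h incubation at 30 °C.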

Staphylococcus aureus [10] = assay: Antibacterial activity against Staphylococcus aureus ATCC 25923 at 400 ug/disk after 24 to 48 hrs by disc-diffusion method; type: functional; settings: read-out: IZ
Staphylococcus aureus [11] = assay: Antibacterial activity against Staphylococcus aureus NCTC 4163 at 400 ug/disk after 24 to 48 hrs by disc-diffusion method; type: functional; settings: read-out: IZ
Staphylococcus aureus [12] = assay: Antibacterial activity against Staphylococcus aureus ATCC 25923 after 18 hrs; type: functional; settings: ATCC 25923, 18 h
Procedure, shortened: (§1)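 Agar-dilution MIC on Mueller–Hinton II agar per CLSI guidelines. Aqueous test solutions were added to liquid agar to give two dilution series across 6.25–400 µg/mL. Solidified plates were spot-inoculated with 2 µL aliquots to a final inoculum of 10^4 […]. […] Strains were standard S. aureus strains or hospital patient isolates typed MSSA/MRSA.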

Staphylococcus aureus [13] = assay: Antibacterial activity against Staphylococcus aureus NCTC 4163 after 18 hrs; type: functional; settings: NCTC 4163, 18 h; procedure, shortened: as §1
Staphylococcus aureus [14] = assay: Antibacterial activity against Staphylococcus aureus ATCC 29213 after 18 hrs; type: functional; settings: ATCC 29213, 18 h; procedure, shortened: as §1
Staphylococcus aureus [15] = assay: Antibacterial activity against Staphylococcus aureus ATCC 6538P after 18 hrs; type: functional; procedure, shortened: as §1
Staphylococcus aureus [16] = assay: Antibacterial activity against methicillin-susceptible Staphylococcus aureus 2/04 isolates after 18 hrs; type: functional; procedure, shortened: as §1
Staphylococcus aureus [17] = assay: Antibacterial activity against methicillin-susceptible Staphylococcus aureus 3/04 isolates after 18 hrs; type: functional; procedure, shortened: as §1
Staphylococcus aureus [18] = assay: Antibacterial activity against methicillin-susceptible Staphylococcus aureus 4/04 isolates after 18 hrs; type: functional; procedure, shortened: as §1
Staphylococcus aureus [19] = assay: Antibacterial activity against methicillin-susceptible Staphylococcus aureus 6/04 isolates after 18 hrs; type: functional; procedure, shortened: as §1
Staphylococcus aureus [20] = assay: Antibacterial activity against methicillin-susceptible Staphylococcus aureus 7/04 isolates after 18 hrs; type: functional; procedure, shortened: as §1
Staphylococcus aureus [21] = assay: Antibacterial activity against methicillin-susceptible Staphylococcus aureus 14/04 isolates after 18 hrs; type: functional; procedure, shortened: as §1
Staphylococcus aureus [22] = assay: Antibacterial activity against methicillin-susceptible Staphylococcus aureus 28/04 isolates after 18 hrs; type: functional; procedure, shortened: as §1
Staphylococcus aureus [23] = assay: Antibacterial activity against methicillin-susceptible Staphylococcus aureus 36/05 isolates after 18 hrs; type: functional; procedure, shortened: as §1
Staphylococcus aureus [24] = assay: Antibacterial activity against methicillin-susceptible Staphylococcus aureus 38/05 isolates after 18 hrs; type: functional; procedure, shortened: as §1
Staphylococcus aureus [25] = assay: Antibacterial activity against methicillin-susceptible Staphylococcus aureus 40/05 isolates after 18 hrs; type: functional; procedure, shortened: as §1
Staphylococcus aureus [26] = assay: Antibacterial activity against methicillin-susceptible Staphylococcus aureus 42/05 isolates after 18 hrs; type: functional; procedure, shortened: as §1
Staphylococcus aureus [27] = assay: Antibacterial activity against methicillin-susceptible Staphylococcus aureus 49/05 isolates after 18 hrs; type: functional; procedure, shortened: as §1
Staphylococcus aureus [28] = assay: Antibacterial activity against methicillin-susceptible Staphylococcus aureus 60/05 isolates after 18 hrs; type: functional; procedure, shortened: as §1
Staphylococcus aureus [29] = assay: Antibacterial activity against methicillin-susceptible Staphylococcus aureus 65/05 isolates after 18 hrs; type: functional; procedure, shortened: as §1
Staphylococcus aureus [30] = assay: Antibacterial activity against methicillin-susceptible Staphylococcus aureus 69/05 isolates after 18 hrs; type: functional; procedure, shortened: as §1

## CC1=C(C)C2(C)C3C(=O)N(OCC(O)C[N+](C)(C)CC(O)CON4C(=O)C5C(C4=O)C4(C)C(C)=C(C)C5(C)C4C)C(=O)C3C1(C)C2C.[Cl-] (stereo not drawn)
Staphylococcus aureus [1]
  zone of inhibition at 100 µg/disc: 16 mm
Staphylococcus aureus [2]
  zone of inhibition at 100 µg/disc: 17 mm
Staphylococcus aureus [3]
  zone of inhibition at 100 µg/disc: 14 mm
Staphylococcus aureus [4]
  zone of inhibition at 100 µg/disc: 17 mm
Bacillus subtilis
  zone of inhibition at 100 µg/disc: 25 mm
Enterococcus hirae
  zone of inhibition at 100 µg/disc: 14 mm
Escherichia coli [5]
  Activity: inactive
Escherichia coli [6]
  Activity: inactive
Pseudomonas aeruginosa [7]
  Activity: inactive
Pseudomonas aeruginosa [8]
  Activity: inactive
[9]
  zone of inhibition at 100 µg/disc: 13 mm
Candida albicans
  Activity: inactive
Staphylococcus aureus [10]
  zone of inhibition at 400 µg/disc: 20 mm
Staphylococcus aureus [11]
  zone of inhibition at 400 µg/disc: 24 mm
Staphylococcus aureus [12]
  MIC: 50 µg/mL
Staphylococcus aureus [13]
  MIC: 50 µg/mL
Staphylococcus aureus [14]
  MIC: 50 µg/mL
Staphylococcus aureus [15]
  MIC: 50 µg/mL
Staphylococcus aureus [16]
  MIC: 25 µg/mL
Staphylococcus aureus [17]
  MIC: 25 µg/mL
Staphylococcus aureus [18]
  MIC: 25 µg/mL
Staphylococcus aureus [19]
  MIC: 25 µg/mL
Staphylococcus aureus [20]
  MIC: 25 µg/mL
Staphylococcus aureus [21]
  MIC: 25 µg/mL
Staphylococcus aureus [22]
  MIC: 50 µg/mL
Staphylococcus aureus [23]
  MIC: 50 µg/mL
Staphylococcus aureus [24]
  MIC: 50 µg/mL
Staphylococcus aureus [25]
  MIC: 50 µg/mL
Staphylococcus aureus [26]
  MIC: 25 µg/mL
Staphylococcus aureus [27]
  MIC: 25 µg/mL
Staphylococcus aureus [28]
  MIC: 25 µg/mL
Staphylococcus aureus [29]
  MIC: 25 µg/mL
Staphylococcus aureus [30]
  MIC: 25 µg/mL

Source: ChEMBL document CHEMBL1141663, “Synthesis and antibacterial activity of bis-[2-hydroxy-3-(1,7,8,9,10-pentamethyl-3,5-dioxo-4-aza-tricyclo[5.2.1.0(2,6)]dec-8-en-4-yloxy)-propyl]-dimethyl-ammonium chloride” (2008)
